Assays:
Format in all cases: organism-based
Design in all cases: route oral
Conditions in all cases: in vivo, 336 h
Homo sapiens [1] = test: Toxicity in patient with mucormycosis assessed as creatinine level at 5 to 20 mg/kg/day, po for 14 days (reference value: 1.6 mg/dl)
Procedure, shortened: (§1)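 Open-label deferasirox given to patients with mucormycosis. One patient with coexisting hepatic disease received 5 mg/kg of body weight/day for 20 days. Laboratory values were reported as medians (interquartile range) at diagnosis, at start of deferasirox, at end of deferasirox, and at a final time point.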

Homo sapiens [2] = test: Toxicity in patient with mucormycosis assessed as glucose level at 5 to 20 mg/kg/day, po for 14 days (reference value: 131 mg/dl); procedure, shortened: as §1
Homo sapiens [3] = test: Toxicity in patient with mucormycosis assessed as blood urea nitrogen level at 5 to 20 mg/kg/day, po for 14 days (reference value: 34 mg/dl); procedure, shortened: as §1
Homo sapiens [4] = test: Toxicity in patient with mucormycosis assessed as hemoglobin level at 5 to 20 mg/kg/day, po for 14 days (reference value: […]); procedure, shortened: as §1
Homo sapiens [5] = test: Toxicity in patient with mucormycosis assessed as absolute neutrophil count at 5 to 20 mg/kg/day, po for 14 days (reference value: 5.2/uL); procedure, shortened: as §1
Homo sapiens [6] = test: Toxicity in patient with mucormycosis assessed as platelet count at 5 to 20 mg/kg/day, po for 14 days (reference value: 217/uL); procedure, shortened: as §1
Homo sapiens [7] = test: Toxicity in patient with mucormycosis assessed as alkaline phosphatase level at 5 to 20 mg/kg/day, po for 14 days (reference value: 126 U/l); procedure, shortened: as §1
Homo sapiens [8] = test: Toxicity in patient with mucormycosis assessed as WBC count at 5 to 20 mg/kg/day, po for 14 days (reference value: 8.1/uL); procedure, shortened: as §1
Homo sapiens [9] = test: Toxicity in patient with mucormycosis assessed as alanine transaminase level at 5 to 20 mg/kg/day, po for 14 days (reference value: 21 U/l); procedure, shortened: as §1
Homo sapiens [10] = test: Toxicity in patient with mucormycosis assessed as aspartate transaminase level at 5 to 20 mg/kg/day, po for 14 days (reference value: 27 U/l); procedure, shortened: as §1
Homo sapiens [11] = test: Toxicity in patient with mucormycosis assessed as total bilirubin level at 5 to 20 mg/kg/day, po for 14 days (reference value: 0.8 mg/dl); procedure, shortened: as §1

Compound O=C(O)c1ccc(-n2nc(-c3ccccc3O)nc2-c2ccccc2O)cc1 [DEFERASIROX] has an Activity (Homo sapiens [1]) of 1.9 mg/dL, an Activity (Homo sapiens [2]) of 104 mg/dL and an Activity (Homo sapiens [3]) of 43 mg/dL. For the same compound, the Activity (Homo sapiens [4]) was 9 g/dL, the Activity (Homo sapiens [5]) was 5.4 10^3 cells/µL and the Activity (Homo sapiens [6]) was 199 10^3 cells/µL. For the same compound, the Activity (Homo sapiens [7]) was 314 U/L, the Activity (Homo sapiens [8]) was 10.8 10^3 cells/µL and the Activity (Homo sapiens [9]) was 49 U/L. For the same compound, the Activity (Homo sapiens [10]) was 28 U/L and the Activity (Homo sapiens [11]) was 0.6 mg/dL.

Source: ChEMBL document CHEMBL1649518, “Safety and outcomes of open-label deferasirox iron chelation therapy for mucormycosis” (Antimicrob Agents Chemother, 2009)
